Laboratory results from ChEMBL document CHEMBL4513216, “Probing the Open Global Health Chemical Diversity Library for Multistage-Active Starting Points for Next-Generation Antimalarials” (ACS Infect Dis, 2020).

Experiment: Toxicity liver stage against HepG2, at 10uM
Format: cell-based
Set-up: test concentration 10 uM, cell line HepG2-A16-CD81EGFP
Details: human, HepG2-A16-CD81EGFP cells; read-out: INHIBITION
Outline: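 Uninfected HepG2-A16-CD81EGFP cells, 3 × 10^3 per well, 1536-well, plated on prespotted compound at 10 μM final, parasite-free screening media added to match infected plates; puromycin 10 μM positive, DMSO 0.5% negative; run in parallel with 48 h PbLuc assay at 37 °C, 5% CO2; viability by CellTiter-Glo luminescence, normalized to controls.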

Compound	cytotoxicity at 10 µM [%]
CN(C)C(=O)C(C)(C)c1ccc2c(c1)OCCO2	-1.52
Nc1nccnc1CC1CCCN(Cc2ccnc3ccccc23)C1 (stereo not drawn)	24.7
CSc1ccc(-c2noc(CN(Cc3ccccc3)C(C)C)n2)cc1	3.88
COCc1cc(N2CCN(Cc3ccncc3)CC2)n2nccc2n1	-6.32
O=C1CN(Cc2cn(CC3CCN(C4CCSCC4)CC3)nn2)CCN1	-48.2
Cc1cnn(CC2CN(Cc3cccnc3)CCO2)c1 (stereo not drawn)	-3.27
NC(=O)CN1CCCC(c2nccnc2Oc2cccc(F)c2)C1 (stereo not drawn)	-17.1
Cn1ccc(C(=O)N2CCC(Cc3cnc4[nH]ccc4c3)C2)n1 (stereo not drawn)	-5
COc1ccccc1C(C)CC(=O)N1CCCS1(=O)=O (stereo not drawn)	-11.6
O=C(c1cccs1)N1CCc2c(nc(N3CCCC3)[nH]c2=O)C1	-16.3
O=C(CN(C1=NCCCC1)c1ccccc1)c1ccccc1	-0.239
COC(=O)C1CCCN1CC(=O)NCc1ccc(OCC(N)=O)cc1 (stereo not drawn)	7.45
NC(=O)N1CCCC(C(=O)NCCOc2ccc3c(c2)OCO3)C1 (stereo not drawn)	-102
Cc1cnn(CC2CCCN2C(=O)Cc2cn3ccsc3n2)c1 (stereo not drawn)	-10.1
COc1cccc(COCC(=O)N2CCCC(c3nncn3C)C2)c1 (stereo not drawn)	-6.36
Cc1nc[nH]c1-c1nccn1CCN(C)S(C)(=O)=O	-6.03
CCN1CC(C(=O)NCc2nn(CC)c3ccccc23)CCC1=O (stereo not drawn)	-5.83
Cc1ccccc1C(=O)N1CCOC2(CNCCOC2)C1 (stereo not drawn)	-16.5
O=C(O)c1ccn(-c2cccc(NC(=O)c3ccccc3Cl)c2)n1	-139
CCN(C(=O)NCCc1ccc(C)cc1C)C(C)CS(C)(=O)=O (stereo not drawn)	11.3
O=C(Nc1cccn(Cc2ccc(F)cc2)c1=O)c1csnn1	1.51
Cn1ccc(C(=O)N2CCN(c3nccs3)CC2)cc1=O	-18.1
CC(=O)Nc1cc(CN(C)C)ccc1C	-1.89

Compound	cytotoxicity at 10 µM [%]
CCN1CCN(CC(O)c2ccc(Br)cc2)CC1 (stereo not drawn)	-6.95
CC(C)(C)n1ncc2c(=O)[nH]c(N3CCN(CCO)CC3)nc21	-13.3
CC1CCc2[nH]c(=O)c(C(=O)N3CCc4ccccc4C3)cc2C1 (stereo not drawn)	-6.77
CSCC(C)(O)CNC(=O)c1ccc(F)cc1Cl (stereo not drawn)	-2.79
COc1ccccc1C1(C(=O)N2CCCC(c3cc(C)[nH]n3)C2)CC1 (stereo not drawn)	-16.7
CCOCC(O)CN1CCN(C(=O)C2CCCC2)CC1 (stereo not drawn)	-13
c1ccc(-c2nc(CCNc3nnc(C4CCC4)o3)no2)cc1	-3.37
Cc1ncsc1CN1CCN(C)C2(CCC(=O)N(CCO)CC2)C1 (stereo not drawn)	-9.8
N#Cc1cccc(OCCN2CCCC2C(=O)N2CCSCC2)c1 (stereo not drawn)	9.06
Cc1ccc(C)c(S(=O)(=O)NC(=O)COc2cccc(C#N)c2)c1	9.7
CC(C)C(NC(=O)C1CC1)c1cc(O)nc(-c2cccnc2)n1 (stereo not drawn)	5.18
CC(C)COC(C)C(=O)N1CCN(S(C)(=O)=O)CC1 (stereo not drawn)	-5.38
COc1cccc2c(=O)n(CCN3CCNCC3)cnc12	0.623
CCc1nnc(N[C@H](C)c2cccc(OC)c2)o1	1.35
C[C@H](NC(=O)C1CCCC1)c1nc2cc(-c3ccc(F)cc3)ncn2n1	-10.9
CCN(Cc1ccncc1)C(=O)c1cn(CCCc2ccccc2)nn1	3
CC(NC(=O)N1CCC(c2ccccc2)CC1)c1nncn1C (stereo not drawn)	-10.3
O=C(c1ccncc1)N1CCc2onc(CN3CCCC3)c2C1	-3.7
O=C(NCCc1ccn(-c2ccc(F)cc2)n1)C1CCCOC1 (stereo not drawn)	6.65
CC1(C)Cc2c(cnn2-c2cccc(F)c2)C(NC2CCSCC2)C1 (stereo not drawn)	-142
COc1nccc(C(F)(F)F)c1C(=O)O	16
Cn1nc(C2CNCCO2)cc1CCOc1ccc(Cl)cc1 (stereo not drawn)	-7.72
COCCOCC(=O)N1C[C@@H]2CC[C@H]1CN(C1Cc3ccccc3C1)C2	-9.04

Compound	cytotoxicity at 10 µM [%]
CN(C)C(=O)COc1ccccc1CN1CCOC2(CCCC2)C1	-4.8
Cc1nc(C2CCCN2C(=O)CCCn2cccn2)no1 (stereo not drawn)	-4.77
Cc1cc(N2CCC(c3n[nH]c4nccnc34)CC2)ncn1	-25.6
CCS(=O)(=O)N1CCc2ccc(NC(=O)NC(C)(C)C)cc21	-6.69
CS(=O)(=O)c1ccc(NC(=O)CSC(F)(F)F)cn1	8.28
CCOc1ccccc1-c1cc2c(cc1C(N)=O)OCO2	5.05
CC(C)Cc1noc(CNc2cc3c(cc2Cl)OCCCO3)n1	6.48
CCCc1nc(N(C)CCc2noc(C(C)C)n2)c2cnn(C)c2n1	3.86
CN(C)C(=O)[C@@H]1C[C@@H]2CCN(C3CCOCC3)C[C@H]2O1	7.86
CCc1nnsc1C(=O)N1CCN(CC(O)CC)CC1 (stereo not drawn)	-6.06
CCn1ncc2c1CN(C(=O)Cc1ccccn1)CC2COC (stereo not drawn)	-70.7
O=C1Nc2ccccc2/C1=C1\CCCCN1	4.95
CNC(=O)COc1ccccc1CNC1CCc2ncnn2C1 (stereo not drawn)	-13.6
CCC(=O)N1C[C@@H]2CCN(c3cnccn3)C[C@@H]2C1	-13.2
FC(F)(F)c1cc(C2CCCN(c3ncccn3)C2)n2ccnc2n1 (stereo not drawn)	10.4
Cc1c[nH]c(C(=O)N2CCn3nc(C(=O)NC4CC4)cc3C2)n1	-2.66
CC(C)(C)c1cc(=O)[nH]c(C2(N)CCCC2)n1	8.79
FC1(F)CCNCC12CCN(c1ccccn1)C2 (stereo not drawn)	-0.31
COc1cccc(-c2n[nH]cc2CNC2CCC(O)CC2)c1 (stereo not drawn)	-0.874
COc1ccccc1CCNC(=O)NCC(=O)Nc1cccnc1	-15.2
CS(=O)(=O)NC[C@]12COC[C@H]1CN(C(=O)c1cnccn1)C2	6.3
O=C(Cc1csc(-c2ccco2)n1)N1CCCC1Cn1cccn1 (stereo not drawn)	-11.2
Cc1cc(C)cc(OCC(=O)N2CCC2)c1	2.01

Compound	cytotoxicity at 10 µM [%]
O=C(COc1cccc2c1CCC2=O)NCc1ccccc1F	-5.33
COCc1nc(-c2ccc(S(=O)(=O)N3CCCC3)cc2)cs1	-49.8
COc1ccc(C2=CCN(C(=O)C3CCS(=O)(=O)C3)CC2)cc1 (stereo not drawn)	-7.45
COCC(=O)N1CCC(c2c(C(=O)N(C)C)sc3ncccc23)C1 (stereo not drawn)	1.55
CCN(Cc1ccc2c(c1)OCCO2)C(=O)NC(C)Cn1cccn1 (stereo not drawn)	-10.6
CC(C)C1C(=O)NCCN1C(=O)CCCc1nc(C(C)(C)C)no1 (stereo not drawn)	-3.53
NC(=O)CSc1ccccc1NCc1nc(C2CC2)no1	1.12
CC[C@H]1CN(C(=O)CCn2c(C)cccc2=O)CC[C@@]1(C)O	8.51
O=C(Nc1ccccc1OCc1ccccn1)NC1CCOCC1	6.78
CO[C@H]1CN(C(C)C)C[C@@H]1NC(=O)Nc1cccc(SC)c1	2.85
Cc1ccc(CN2CC[C@H]3[C@H](CO[C@H]3CN(C)C)C2)o1	-129
Cc1nn(C)cc1-c1cc(C(F)F)nc2sc(C(N)=O)c(N)c12	2.6
CC(C)Cc1noc(CN(C)C(=O)CCNC(=O)c2ccccc2F)n1	-9.22
Cn1cncc1CN1CCC2(CCCN2c2ncccn2)CC1	9.37
Cc1cn2c(n1)CCC(NC(=O)c1ccc(S(C)(=O)=O)o1)C2 (stereo not drawn)	-6.92
COc1cccc(CNCc2nnc3n2CC(C(F)(F)F)CC3)c1 (stereo not drawn)	14
OC1(Cn2ccc3ncccc32)CCN(Cc2ccccn2)CC1	5.33
Cc1nc(CN(C)C2CCN(Cc3nc4ccccc4s3)C2)no1 (stereo not drawn)	-4.27
CC(=O)NCc1nnn2c1CN(c1ncccn1)CCC2	-107
CN1CCN(c2ncc3c(c2C(=O)O)CCN(C2CCOC2)C3)CC1 (stereo not drawn)	6.96
Cc1ccccc1CN1CC[C@@]2(O)CCN(C(=O)C3CCC3)C[C@H]2C1	27.9
CCOCC1CN(Cc2cc(C)on2)Cc2cn(C)nc21 (stereo not drawn)	13.6
c1ccc(Cn2ccnc2CNC2CCCOc3ccccc32)cc1 (stereo not drawn)	-4.34

Compound	cytotoxicity at 10 µM [%]
Cc1cc(NC(=O)NCc2ccc(S(=O)(=O)N3CCCC3)s2)no1	-2.24
NC(=O)C1CCN(C(=O)c2cc(Br)ccc2-n2cnnn2)CC1	13.1
c1ccc(-c2nc(CN3CCCC3Cn3cncn3)cs2)cc1 (stereo not drawn)	-14
CCC(C)[C@H](NC(=O)c1ccc(F)cc1-n1cnnn1)C(=O)OC (stereo partly drawn)	5.55
Cc1ncncc1C(=O)N1CCCC(Cc2nccs2)C1 (stereo not drawn)	-9.13
CC(C)(C(=O)N[C@@H]1CCC[C@@H](O)[C@@H]1O)c1cccc(F)c1	4.79
CCOc1ccccc1OC1CCN(C(=O)c2cc[nH]n2)CC1	-4.53
CN(C)CCOc1cc(NC(=O)COCC(F)(F)F)ccn1	-2.29
Cc1cccc(-n2nc(CC(C)C)nc2CS(C)(=O)=O)c1	1.81
CCC(C)CS(=O)(=O)NC(=O)C1CCC1 (stereo not drawn)	-7.88
CN1CC[C@]2(CN(Cc3cccs3)C[C@H]2c2ccccc2)C1=O	9.82
CN1CC[C@H](N(Cc2ccccc2)C2COC2)C[C@H](O)C1	4.27
COc1c(C2CCCN2C(=O)c2ccoc2C)c(C)nn1C (stereo not drawn)	0.243
CCOc1ccc(C2CCCN2Cc2nnnn2C2CC2)cc1 (stereo not drawn)	6.26
O=C(CCc1ccsc1)N1CCCC(N2CCNC2=O)C1 (stereo not drawn)	-5.7
NS(=O)(=O)NCC1(c2ccccc2Br)CC1	2.91
Cc1nc2c(c(N3CCC(O)(CN4CCCC4)CC3)n1)CCN(C)CC2	-2.84
CS(=O)(=O)CCC(=O)NC1CC(c2cccc(Cl)c2)C1 (stereo not drawn)	1.36
O=C(CN1CCSCC1c1ccccc1)N1CCOCC1 (stereo not drawn)	-5.88
CNS(=O)(=O)CC1CCCN1c1ccc(Br)cn1 (stereo not drawn)	3.1
CN(C)c1ccc(C(=O)NCC2(c3ccccc3)CCOCC2)cc1	6.52
